Reference: ChEMBL document CHEMBL5058577, “EUbOPEN Chemogenomics Library 2 (Multiplex)” (2022)

Tested on: U2OS
Experiment: Multiplex assay against U2OS
Format: toxicity, cell-based
Conditions: human
Outline: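 Live cells were stained at seeding with Hoechst33342, BioTracker Green Microtubule Cytoskeleton Dye, MitoTracker Red and Annexin V Alexa Fluor 680, then imaged on a CQ1 microscope at 37°C and 5% CO2 after compound addition. CellPathfinder machine-learning gating split cells into Hoechst high-intensity objects or normal cells. Normal cells were split into healthy, pyknosed or fragmented nuclei, and pyknosed cells into mitotic or apoptotic. Tubulin, mitochondrial-mass and membrane-permeability phenotypes are per cents of healthy-nucleus cells.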

[1] = 12 h, 1 µM, compound concentration 1 uM, replicate 1
[2] = 12 h, 1 µM, compound concentration 1 uM, replicate 2
[3] = 12 h, 10 µM, compound concentration 10 uM, replicate 1
[4] = 12 h, 10 µM, compound concentration 10 uM, replicate 2
[5] = 24 h, 1 µM, compound concentration 1 uM, replicate 1
[6] = 24 h, 1 µM, compound concentration 1 uM, replicate 2
[7] = 24 h, 10 µM, compound concentration 10 uM, replicate 1
[8] = 24 h, 10 µM, compound concentration 10 uM, replicate 2
[9] = 48 h, 1 µM, compound concentration 1 uM, replicate 1
[10] = 48 h, 1 µM, compound concentration 1 uM, replicate 2
[11] = 48 h, 10 µM, compound concentration 10 uM, replicate 1
[12] = 48 h, 10 µM, compound concentration 10 uM, replicate 2

CCn1c(-c2nc3cc(C(=O)N4CCCC(N)C4)ccc3n2C)cc2ccccc21.Cl (stereo not drawn)
Population Apoptotic (%) [1]: 61%
Population Fragmented Nuclei (%) [1]: 22%
Population Healthy Nuclei (%) [1]: 67%
Population Hoechst High Intensity Objects (%) [1]: 0%
Population Membrane Permeable-Phenotype (%) [1]: 4%
Population Mitochondria Different-Phenotype (%) [1]: 3%
Population Mitotic Cells (%) [1]: 38%
Population Normal (%) [1]: 99%
Population Pyknosed Nuclei (%) [1]: 9%
Population Tubulin-Different-Phenotype (%) [1]: 2%
Total Cell Count [1]: 213
Population Apoptotic (%) [2]: 100%
Population Fragmented Nuclei (%) [2]: 18%
Population Healthy Nuclei (%) [2]: 77%
Population Hoechst High Intensity Objects (%) [2]: 5%
Population Membrane Permeable-Phenotype (%) [2]: 15%
Population Mitochondria Different-Phenotype (%) [2]: 18%
Population Mitotic Cells (%) [2]: 0%
Population Normal (%) [2]: 94%
Population Pyknosed Nuclei (%) [2]: 3%
Population Tubulin-Different-Phenotype (%) [2]: 13%
Total Cell Count [2]: 90
Population Apoptotic (%) [3]: 48%
Population Fragmented Nuclei (%) [3]: 24%
Population Healthy Nuclei (%) [3]: 56%
Population Hoechst High Intensity Objects (%) [3]: 2%
Population Membrane Permeable-Phenotype (%) [3]: 34%
Population Mitochondria Different-Phenotype (%) [3]: 29%
Population Mitotic Cells (%) [3]: 51%
Population Normal (%) [3]: 97%
Population Pyknosed Nuclei (%) [3]: 19%
Population Tubulin-Different-Phenotype (%) [3]: 27%
Total Cell Count [3]: 277
Population Apoptotic (%) [4]: 54%
Population Fragmented Nuclei (%) [4]: 21%
Population Healthy Nuclei (%) [4]: 60%
Population Hoechst High Intensity Objects (%) [4]: 1%
Population Membrane Permeable-Phenotype (%) [4]: 25%
Population Mitochondria Different-Phenotype (%) [4]: 55%
Population Mitotic Cells (%) [4]: 45%
Population Normal (%) [4]: 98%
Population Pyknosed Nuclei (%) [4]: 18%
Population Tubulin-Different-Phenotype (%) [4]: 48%
Total Cell Count [4]: 135
Population Apoptotic (%) [5]: 82%
Population Fragmented Nuclei (%) [5]: 22%
Population Healthy Nuclei (%) [5]: 68%
Population Hoechst High Intensity Objects (%) [5]: 1%
Population Membrane Permeable-Phenotype (%) [5]: 6%
Population Mitochondria Different-Phenotype (%) [5]: 3%
Population Mitotic Cells (%) [5]: 17%
Population Normal (%) [5]: 98%
Population Pyknosed Nuclei (%) [5]: 9%
Population Tubulin-Different-Phenotype (%) [5]: 3%
Total Cell Count [5]: 249
Population Apoptotic (%) [6]: 66%
Population Fragmented Nuclei (%) [6]: 25%
Population Hoechst High Intensity Objects (%) [6]: 3%
Population Membrane Permeable-Phenotype (%) [6]: 14%
Population Mitochondria Different-Phenotype (%) [6]: 13%
Population Mitotic Cells (%) [6]: 33%
Population Normal (%) [6]: 96%
Population Pyknosed Nuclei (%) [6]: 5%
Population Tubulin-Different-Phenotype (%) [6]: 13%
Total Cell Count [6]: 112
Population Apoptotic (%) [7]: 62%
Population Fragmented Nuclei (%) [7]: 27%
Population Healthy Nuclei (%) [7]: 54%
Population Hoechst High Intensity Objects (%) [7]: 2%
Population Membrane Permeable-Phenotype (%) [7]: 16%
Population Mitochondria Different-Phenotype (%) [7]: 34%
Population Mitotic Cells (%) [7]: 38%
Population Normal (%) [7]: 97%
Population Pyknosed Nuclei (%) [7]: 17%
Population Tubulin-Different-Phenotype (%) [7]: 11%
Total Cell Count [7]: 288
Population Apoptotic (%) [8]: 73%
Population Fragmented Nuclei (%) [8]: 19%
Population Healthy Nuclei (%) [8]: 64%
Population Hoechst High Intensity Objects (%) [8]: 3%
Population Membrane Permeable-Phenotype (%) [8]: 20%
Population Mitochondria Different-Phenotype (%) [8]: 53%
Population Mitotic Cells (%) [8]: 26%
Population Normal (%) [8]: 96%
Population Pyknosed Nuclei (%) [8]: 16%
Population Tubulin-Different-Phenotype (%) [8]: 26%
Total Cell Count [8]: 146
Population Apoptotic (%) [9]: 75%
Population Fragmented Nuclei (%) [9]: 16%
Population Healthy Nuclei (%) [9]: 76%
Population Hoechst High Intensity Objects (%) [9]: 2%
Population Membrane Permeable-Phenotype (%) [9]: 8%
Population Mitochondria Different-Phenotype (%) [9]: 3%
Population Mitotic Cells (%) [9]: 25%
Population Normal (%) [9]: 97%
Population Pyknosed Nuclei (%) [9]: 6%
Population Tubulin-Different-Phenotype (%) [9]: 5%
Total Cell Count [9]: 354
Population Apoptotic (%) [10]: 70%
Population Fragmented Nuclei (%) [10]: 22%
Population Healthy Nuclei (%) [10]: 70%
Population Hoechst High Intensity Objects (%) [10]: 4%
Population Membrane Permeable-Phenotype (%) [10]: 10%
Population Mitochondria Different-Phenotype (%) [10]: 9%
Population Mitotic Cells (%) [10]: 30%
Population Normal (%) [10]: 95%
Population Pyknosed Nuclei (%) [10]: 7%
Population Tubulin-Different-Phenotype (%) [10]: 8%
Total Cell Count [10]: 145
Population Apoptotic (%) [11]: 78%
Population Fragmented Nuclei (%) [11]: 26%
Population Healthy Nuclei (%) [11]: 53%
Population Hoechst High Intensity Objects (%) [11]: 5%
Population Membrane Permeable-Phenotype (%) [11]: 23%
Population Mitochondria Different-Phenotype (%) [11]: 22%
Population Mitotic Cells (%) [11]: 21%
Population Normal (%) [11]: 94%
Population Pyknosed Nuclei (%) [11]: 19%
Population Tubulin-Different-Phenotype (%) [11]: 11%
Total Cell Count [11]: 353
Population Apoptotic (%) [12]: 77%
Population Fragmented Nuclei (%) [12]: 18%
Population Healthy Nuclei (%) [12]: 64%
Population Hoechst High Intensity Objects (%) [12]: 6%
Population Membrane Permeable-Phenotype (%) [12]: 24%
Population Mitochondria Different-Phenotype (%) [12]: 39%
Population Mitotic Cells (%) [12]: 22%
Population Normal (%) [12]: 93%
Population Pyknosed Nuclei (%) [12]: 16%
Population Tubulin-Different-Phenotype (%) [12]: 19%
Total Cell Count [12]: 173

CC(C)C[C@H](CO)Nc1nc(S[C@@H](C)c2ccccc2)nc2nc(N)sc12 [AZD-8797]
Population Apoptotic (%) [1]: 83%
Population Fragmented Nuclei (%) [1]: 20%
Population Healthy Nuclei (%) [1]: 65%
Population Hoechst High Intensity Objects (%) [1]: 3%
Population Membrane Permeable-Phenotype (%) [1]: 5%
Population Mitochondria Different-Phenotype (%) [1]: 1%
Population Mitotic Cells (%) [1]: 16%
Population Normal (%) [1]: 96%
Population Pyknosed Nuclei (%) [1]: 14%
Population Tubulin-Different-Phenotype (%) [1]: 2%
Total Cell Count [1]: 177
Population Apoptotic (%) [2]: 100%
Population Fragmented Nuclei (%) [2]: 12%
Population Healthy Nuclei (%) [2]: 82%
Population Hoechst High Intensity Objects (%) [2]: 0%
Population Mitochondria Different-Phenotype (%) [2]: 5%
Population Mitotic Cells (%) [2]: 0%
Population Normal (%) [2]: 100%
Population Pyknosed Nuclei (%) [2]: 5%
Population Tubulin-Different-Phenotype (%) [2]: 3%
Total Cell Count [2]: 95
Population Apoptotic (%) [3]: 63%
Population Fragmented Nuclei (%) [3]: 21%
Population Healthy Nuclei (%) [3]: 56%
Population Hoechst High Intensity Objects (%) [3]: 4%
Population Membrane Permeable-Phenotype (%) [3]: 30%
Population Mitochondria Different-Phenotype (%) [3]: 12%
Population Mitotic Cells (%) [3]: 36%
Population Normal (%) [3]: 95%
Population Pyknosed Nuclei (%) [3]: 22%
Population Tubulin-Different-Phenotype (%) [3]: 20%
Total Cell Count [3]: 222
Population Apoptotic (%) [4]: 78%
Population Fragmented Nuclei (%) [4]: 9%
Population Healthy Nuclei (%) [4]: 79%
Population Hoechst High Intensity Objects (%) [4]: 2%
Population Membrane Permeable-Phenotype (%) [4]: 10%
Population Mitochondria Different-Phenotype (%) [4]: 16%
Population Mitotic Cells (%) [4]: 21%
Population Normal (%) [4]: 97%
Population Pyknosed Nuclei (%) [4]: 10%
Population Tubulin-Different-Phenotype (%) [4]: 6%
Total Cell Count [4]: 135
Population Apoptotic (%) [5]: 81%
Population Fragmented Nuclei (%) [5]: 20%
Population Healthy Nuclei (%) [5]: 68%
Population Hoechst High Intensity Objects (%) [5]: 1%
Population Membrane Permeable-Phenotype (%) [5]: 2%
Population Mitochondria Different-Phenotype (%) [5]: 0%
Population Mitotic Cells (%) [5]: 18%
Population Normal (%) [5]: 98%
Population Pyknosed Nuclei (%) [5]: 10%
Population Tubulin-Different-Phenotype (%) [5]: 2%
Total Cell Count [5]: 219
Population Apoptotic (%) [6]: 83%
Population Fragmented Nuclei (%) [6]: 17%
Population Healthy Nuclei (%) [6]: 77%
Population Hoechst High Intensity Objects (%) [6]: 0%
Population Membrane Permeable-Phenotype (%) [6]: 4%
Population Mitochondria Different-Phenotype (%) [6]: 2%
Population Mitotic Cells (%) [6]: 16%
Population Normal (%) [6]: 100%
Population Pyknosed Nuclei (%) [6]: 4%
Population Tubulin-Different-Phenotype (%) [6]: 3%
Total Cell Count [6]: 121
Population Apoptotic (%) [7]: 76%
Population Fragmented Nuclei (%) [7]: 20%
Population Healthy Nuclei (%) [7]: 58%
Population Hoechst High Intensity Objects (%) [7]: 3%
Population Membrane Permeable-Phenotype (%) [7]: 22%
Population Mitochondria Different-Phenotype (%) [7]: 12%
Population Mitotic Cells (%) [7]: 24%
Population Normal (%) [7]: 96%
Population Pyknosed Nuclei (%) [7]: 21%
Population Tubulin-Different-Phenotype (%) [7]: 13%
Total Cell Count [7]: 245
Population Apoptotic (%) [8]: 100%
Population Fragmented Nuclei (%) [8]: 7%
Population Healthy Nuclei (%) [8]: 86%
Population Hoechst High Intensity Objects (%) [8]: 1%
Population Membrane Permeable-Phenotype (%) [8]: 9%
Population Mitotic Cells (%) [8]: 0%
Population Normal (%) [8]: 98%
Population Pyknosed Nuclei (%) [8]: 6%
Population Tubulin-Different-Phenotype (%) [8]: 6%
Total Cell Count [8]: 156
Population Apoptotic (%) [9]: 94%
Population Fragmented Nuclei (%) [9]: 18%
Population Healthy Nuclei (%) [9]: 69%
Population Hoechst High Intensity Objects (%) [9]: 2%
Population Membrane Permeable-Phenotype (%) [9]: 6%
Population Mitochondria Different-Phenotype (%) [9]: 0%
Population Mitotic Cells (%) [9]: 5%
Population Normal (%) [9]: 97%
Population Pyknosed Nuclei (%) [9]: 11%
Population Tubulin-Different-Phenotype (%) [9]: 2%
Total Cell Count [9]: 352
Population Apoptotic (%) [10]: 100%
Population Fragmented Nuclei (%) [10]: 15%
Population Healthy Nuclei (%) [10]: 77%
Population Membrane Permeable-Phenotype (%) [10]: 2%
Population Mitochondria Different-Phenotype (%) [10]: 2%
Population Mitotic Cells (%) [10]: 0%
Population Pyknosed Nuclei (%) [10]: 6%
Total Cell Count [10]: 181
Population Apoptotic (%) [11]: 90%
Population Fragmented Nuclei (%) [11]: 26%
Population Healthy Nuclei (%) [11]: 54%
Population Hoechst High Intensity Objects (%) [11]: 4%
Population Membrane Permeable-Phenotype (%) [11]: 20%
Population Mitochondria Different-Phenotype (%) [11]: 10%
Population Mitotic Cells (%) [11]: 9%
Population Normal (%) [11]: 95%
Population Pyknosed Nuclei (%) [11]: 19%
Population Tubulin-Different-Phenotype (%) [11]: 14%
Total Cell Count [11]: 296
Population Apoptotic (%) [12]: 96%
Population Fragmented Nuclei (%) [12]: 12%
Population Healthy Nuclei (%) [12]: 74%
Population Hoechst High Intensity Objects (%) [12]: 3%
Population Membrane Permeable-Phenotype (%) [12]: 11%
Population Mitochondria Different-Phenotype (%) [12]: 5%
Population Mitotic Cells (%) [12]: 3%
Population Normal (%) [12]: 96%
Population Pyknosed Nuclei (%) [12]: 12%
Population Tubulin-Different-Phenotype (%) [12]: 4%
Total Cell Count [12]: 218
